# Laboratory results reported in ChEMBL document CHEMBL4346654 (Eur J Med Chem, 2019).
# Tests used:
# Type in all cases: functional
# Staphylococcus aureus [1] = assay: Antibacterial activity against MLS-resistant Staphylococcus aureus PU 32 expressing inducible ermA gene assessed as reduction in microbial growth by CLSI based two-fold broth dilution method
# Streptococcus pneumoniae [2] = assay: Antibacterial activity against erythromycin-susceptible Streptococcus pneumoniae ATCC49619 assessed as reduction in microbial growth by CLSI based two-fold broth dilution method
# Streptococcus pneumoniae [3] = assay: Bactericidal activity against erythromycin-susceptible Streptococcus pneumoniae ATCC49619 pretreated followed by subculture in absence of compound measured after 24 hrs
# Procedure, shortened: (§1)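 Isolates were identified by 16S rDNA sequencing. MIC was determined by CLSI-recommended two-fold broth dilution. For MBC, samples from 1–8 fold MIC were transferred to culture medium and subcultured for 24 h without antibiotic.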
# Haemophilus influenzae [4] = assay: Antibacterial activity against azithromycin-susceptible Haemophilus influenzae ATCC 49247 assessed as reduction in microbial growth by CLSI based two-fold broth dilution method
# Streptococcus pneumoniae [5] = assay: Selectivity ratio of MBC to MIC for erythromycin-susceptible Streptococcus pneumoniae ATCC49619; procedure, shortened: as §1
# Streptococcus pneumoniae [6] = assay: Antibacterial activity against Streptococcus pneumoniae 07P390 expressing constitutive ermB gene assessed as reduction in microbial growth by CLSI based two-fold broth dilution method
# Streptococcus pneumoniae [7] = assay: Antibacterial activity against penicillin-susceptible Streptococcus pneumoniae PU 09 expressing mef gene assessed as reduction in microbial growth by CLSI based two-fold broth dilution method
# Streptococcus pneumoniae [8] = assay: Bactericidal activity against penicillin-susceptible Streptococcus pneumoniae PU 09 expressing mef gene pretreated followed by subculture in absence of compound measured after 24 hrs; procedure, shortened: as §1
# Streptococcus pneumoniae [9] = assay: Selectivity ratio of MBC to MIC for penicillin-susceptible Streptococcus pneumoniae PU 09 expressing mef gene; procedure, shortened: as §1
# Streptococcus pneumoniae [10] = assay: Bactericidal activity against Streptococcus pneumoniae 07P390 expressing constitutive ermB gene pretreated followed by subculture in absence of compound measured after 24 hrs; procedure, shortened: as §1
# Haemophilus influenzae [11] = assay: Bactericidal activity against azithromycin-susceptible Haemophilus influenzae ATCC 49247 pretreated followed by subculture in absence of compound measured after 24 hrs; procedure, shortened: as §1
# Haemophilus influenzae [12] = assay: Selectivity ratio of MBC to MIC for azithromycin-susceptible Haemophilus influenzae ATCC 49247; procedure, shortened: as §1
# Streptococcus pyogenes [13] = assay: Antibacterial activity against MLS-resistant Streptococcus pyogenes 01-968 expressing inducible ermB gene assessed as reduction in microbial growth by CLSI based two-fold broth dilution method
# Streptococcus pyogenes [14] = assay: Bactericidal activity against MLS-resistant Streptococcus pyogenes 01-968 expressing inducible ermB gene pretreated followed by subculture in absence of compound measured after 24 hrs
# Procedure, shortened: (§2)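 MBC assay. Following MIC determination by CLSI standard two-fold broth dilution, samples at 1–8 fold MIC were transferred to fresh culture medium. They were subcultured for 24 h without antibiotic. Isolates were identified by 16S rDNA sequencing. S. aureus ATCC 29213 was used as a control strain.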
# Streptococcus pyogenes [15] = assay: Selectivity ratio of MBC to MIC for MLS-resistant Streptococcus pyogenes 01-968 expressing inducible ermB gene
# Procedure, shortened: (§3)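 MBC/MIC ratio. MIC was measured by CLSI standard two-fold broth dilution. MBC was measured by transferring samples at 1–8 fold MIC to culture medium and subculturing for 24 h without antibiotic. Isolates were identified by 16S rDNA sequencing.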
# Staphylococcus aureus [16] = assay: Bactericidal activity against MLS/methicillin-resistant Staphylococcus aureus PU 32 expressing inducible ermA gene pretreated followed by subculture in absence of compound measured after 24 hrs; procedure, shortened: as §2
# Staphylococcus aureus [17] = assay: Selectivity ratio of MBC to MIC for MLS/methicillin-resistant Staphylococcus aureus PU 32 expressing inducible ermA gene; procedure, shortened: as §3
# Staphylococcus aureus [18] = assay: Antibacterial activity against MLS-resistant Staphylococcus aureus PU 20 expressing constitutive ermC gene assessed as reduction in microbial growth by CLSI based two-fold broth dilution method
# Staphylococcus aureus [19] = assay: Bactericidal activity against MLS-resistant Staphylococcus aureus PU 20 expressing constitutive ermC gene pretreated followed by subculture in absence of compound measured after 24 hrs; procedure, shortened: as §2
# Streptococcus pneumoniae [20] = assay: Selectivity ratio of MBC to MIC for Streptococcus pneumoniae 07P390 expressing constitutive ermB gene; procedure, shortened: as §1
SMILES,MIC (Staphylococcus aureus [1]) [µg/mL],MIC (Streptococcus pneumoniae [2]) [µg/mL],MBC (Streptococcus pneumoniae [3]) [µg/mL],MIC (Haemophilus influenzae [4]) [µg/mL],Selectivity ratio (Streptococcus pneumoniae [5]),MIC (Streptococcus pneumoniae [6]) [µg/mL],MIC (Streptococcus pneumoniae [7]) [µg/mL],MBC (Streptococcus pneumoniae [8]) [µg/mL],Selectivity ratio (Streptococcus pneumoniae [9]),MBC (Streptococcus pneumoniae [10]) [µg/mL],MBC (Haemophilus influenzae [11]) [µg/mL],Selectivity ratio (Haemophilus influenzae [12]),MIC (Streptococcus pyogenes [13]) [µg/mL],MBC (Streptococcus pyogenes [14]) [µg/mL],Selectivity ratio (Streptococcus pyogenes [15]),MBC (Staphylococcus aureus [16]) [µg/mL],Selectivity ratio (Staphylococcus aureus [17]),MIC (Staphylococcus aureus [18]) [µg/mL],MBC (Staphylococcus aureus [19]) [µg/mL],Selectivity ratio (Streptococcus pneumoniae [20])
CC[C@H]1OC(=O)[C@@](C)(F)C(=O)[C@H](C)[C@@H](O[C@@H]2O[C@H](C)C[C@H](N(C)C)[C@H]2O)[C@](C)(OC)C[C@@H](C)/C(=N\OC/C=C/c2cncc(C(N)=O)c2)[C@H](C)[C@H]2OC(=O)O[C@@]21C,0.25,0.031,0.031,8,1,32,0.5,1,2,> 32,16,2,0.062,> 0.5,>8,> 2,>8,256,> 256,
CC[C@H]1OC(=O)[C@@](C)(F)C(=O)[C@H](C)[C@@H](O[C@@H]2O[C@H](C)C[C@H](N(C)C)[C@H]2O)[C@](C)(OC)C[C@@H](C)/C(=N\OC/C=C/c2cncc(O)c2)[C@H](C)[C@H]2OC(=O)O[C@@]21C,0.25,0.125,0.5,16,4,32,2,4,2,> 32,16,1,0.062,> 0.5,>8,> 2,>8,256,> 256,
CC[C@H]1OC(=O)[C@@](C)(F)C(=O)[C@H](C)[C@@H](O[C@@H]2O[C@H](C)C[C@H](N(C)C)[C@H]2O)[C@](C)(OC/C=C/c2ccc3[nH]cc(C(=O)O)c(=O)c3c2)C[C@@H](C)/C(=N\OC)[C@H](C)[C@H]2OC(=O)O[C@@]21C,0.5,0.062,0.062,8,1,0.5,2,4,2,4,16,2,0.031,0.062,2,2,4,> 256,,8
CC[C@H]1OC(=O)[C@@](C)(F)C(=O)[C@H](C)[C@@H](O[C@@H]2O[C@H](C)C[C@H](N(C)C)[C@H]2O)[C@](C)(OC)C[C@@H](C)/C(=N\OC/C=C/c2ccc3[nH]ccc(=O)c3c2)[C@H](C)[C@H]2OC(=O)O[C@@]21C,1,0.125,0.5,16,4,16,4,8,2,32,32,2,0.062,> 0.5,>8,> 8,>8,256,> 256,2
CC[C@H]1OC(=O)[C@@](C)(F)C(=O)[C@H](C)[C@@H](O[C@@H]2O[C@H](C)C[C@H](N(C)C)[C@H]2O)[C@](C)(OC)C[C@@H](C)/C(=N\OCC#Cc2cncc(C(=O)NC)c2)[C@H](C)[C@H]2OC(=O)O[C@@]21C,0.5,0.125,0.25,8,2,32,1,1,1,> 32,16,2,0.062,> 0.5,>8,> 4,>8,256,> 256,
CC[C@H]1OC(=O)[C@@](C)(F)C(=O)[C@H](C)[C@@H](O[C@@H]2O[C@H](C)C[C@H](N(C)C)[C@H]2O)[C@](C)(OC/C=C/c2cncc(C(=O)O)c2)C[C@@H](C)/C(=N\OC)[C@H](C)[C@H]2OC(=O)O[C@@]21C,2,0.25,0.5,8,2,1,32,> 32,,4,8,1,0.125,> 1,>8,> 16,>8,> 256,,4
CC[C@H]1OC(=O)[C@@](C)(F)C(=O)[C@H](C)[C@@H](O[C@@H]2O[C@H](C)C[C@H](N(C)C)[C@H]2O)[C@](C)(OC/C=C/c2cncc(C(N)=O)c2)C[C@@H](C)/C(=N\OC)[C@H](C)[C@H]2OC(=O)O[C@@]21C,0.125,0.062,0.125,4,2,0.5,2,8,4,4,8,2,0.031,> 0.25,>8,> 1,>8,> 256,,8
CC[C@H]1OC(=O)[C@@](C)(F)C(=O)[C@H](C)[C@@H](O[C@@H]2O[C@H](C)C[C@H](N(C)C)[C@H]2O)[C@](C)(OC)C[C@@H](C)/C(=N\OCC#Cc2cnc(N)c3ccccc23)[C@H](C)[C@H]2OC(=O)O[C@@]21C,8,2,4,64,2,> 32,16,16,1,,64,1,1,8,8,32,4,128,> 128,
CC[C@H]1OC(=O)[C@@](C)(F)C(=O)[C@H](C)[C@@H](O[C@@H]2O[C@H](C)C[C@H](N(C)C)[C@H]2O)[C@](C)(OC)C[C@@H](C)/C(=N\OC/C=C/c2ccc3[nH]cc(C(=O)O)c(=O)c3c2)[C@H](C)[C@H]2OC(=O)O[C@@]21C,2,0.125,0.125,32,1,4,2,4,2,16,32,1,0.016,> 0.125,>8,16,8,256,> 256,4
CC[C@H]1OC(=O)[C@@](C)(F)C(=O)[C@H](C)[C@@H](O[C@@H]2O[C@H](C)C[C@H](N(C)C)[C@H]2O)[C@](C)(OC/C=C/c2ccc3ncc(C(=O)O)cc3c2)C[C@@H](C)/C(=N\OC)[C@H](C)[C@H]2OC(=O)O[C@@]21C,0.062,0.031,0.062,4,2,0.5,8,16,2,4,8,2,≤ 0.008,> 0.062,>8,0.5,8,> 256,,8
